Results pooled from the literature.
Lines come from different studies, so protocols differ. pEC50, pIC50: −log10 of the molar value. In brackets after ≈: the same amount, converted by molar mass.

Structure (SMILES) | tested on | test | system | conditions | measurement | result
COc1ccc(NC(=O)c2c(Nc3ccccc3)sc(C#N)c2NC(=O)CNc2ccc(C)cc2)cc1 | HCT-116 | cell growth or viability, SRB | – | 100 µM, 48 h | viability | 60.3%
O=C(O)CN1C(=O)/C(=C/c2c3ccccc3c(-c3ccc(N(c4ccccc4)c4ccccc4)cc3)c3ccccc23)SC1=S | Streptococcus mutans | microbial killing, broth dilution | ATCC25175 | – | MBC | > 1000 µg/mL
CNC(=O)c1cc(Oc2ccc(NC(=O)Nc3ccc(Cl)c(C(F)(F)F)c3)cc2)ccn1 | HCT-116 | cell growth or viability, SRB | – | 1 nM, 48 h | viability | 100%
O=C(O)CN1C(=O)/C(=C/c2ccc(-c3ccc(N(c4ccccc4)c4ccccc4)cc3)cc2)SC1=S | Streptococcus mutans | microbial growth, broth dilution | ATCC25175 | – | MIC | 1000 µg/mL (≈ 1910 µM)
CN(C)C(=O)c1ccc(-c2c(-c3ccccn3)nc3n2CCC3)cc1 | Leishmania infantum | parasite growth | – | 5 days, intracellular, amastigote | pEC50 | 4.40
O=C(O)CN1C(=O)/C(=C/c2ccc(-c3ccc(N(c4ccccc4)c4ccccc4)cc3)c3ccccc23)SC1=S | Streptococcus mutans | microbial killing, broth dilution | ATCC25175 | – | MBC | > 1000 µg/mL
O=C1O[C@H]([C@@H](O)CO)C(O)=C1O | – | DPPH scavenging, absorbance | – | 15 min | pEC50 | 4.47
COc1ccc(NC(=O)c2c(Nc3ccccc3)sc(C(=O)NN=Cc3ccc(Cl)cc3)c2NC(C)=O)cc1 | HCT-116 | cell growth or viability, SRB | – | 100 µM, 48 h | viability | 50.9%
O=C1NC(=S)S/C1=C\c1ccc(-c2ccc(N(c3ccccc3)c3ccccc3)cc2)c2ccccc12 | Streptococcus pyogenes | microbial killing, broth dilution | ATCC19615 | – | MBC | > 1000 µg/mL
c1ccc(-c2nc3n(c2-c2ccncc2)CCC3)nc1 | Leishmania infantum | parasite growth | – | intracellular, amastigote | pIC50 | < 4.19
COc1ccc(NC(=O)c2c(Nc3ccccc3)sc(C(=O)NN=Cc3ccc(OC)c(O)c3)c2NC(C)=O)cc1 | HCT-116 | cell growth or viability, SRB | – | 10 µM, 48 h | viability | 35.6%
Fc1ccc(NCc2c(-c3ccccn3)nc3ccccn23)cc1 | Leishmania infantum | parasite growth | – | 5 days, intracellular, amastigote | pEC50 | 4.90
O=C1NC(=S)N/C1=C\c1ccc(-c2ccc(N(c3ccccc3)c3ccccc3)cc2)cc1 | Streptococcus mutans | microbial killing, broth dilution | ATCC25175 | – | MBC | > 1000 µg/mL
COc1ccc(NC(=O)c2c(Nc3ccccc3)sc(C#N)c2NC(=O)CNc2ccccc2Cl)cc1 | HCT-116 | cell growth or viability, SRB | – | 0.1 µM, 48 h | viability | 64.3%
CS(=O)(=O)c1ccc2nc(-c3ccccn3)c(Nc3ccc(F)cc3)n2c1 | Leishmania infantum | parasite growth | – | intracellular, amastigote | pIC50 | 4.49
COc1ccc(NC(=O)c2c(Nc3ccccc3)sc(C#N)c2NC(=O)CNc2ccc([N+](=O)[O-])cc2)cc1 | HCT-116 | cell growth or viability, SRB | – | 10 nM, 48 h | viability | 92.4%
COc1cccnc1-c1nc2ccccn2c1N(C)c1ccc(F)cc1 | Leishmania infantum | parasite growth | – | intracellular, amastigote | pEC50 | 5.80
COc1ccc(NC(=O)c2c(Nc3ccccc3)sc(C#N)c2NC(=O)CNc2ccc(Cl)cc2)cc1 | HCT-116 | cell growth or viability, SRB | – | 1 µM, 48 h | viability | 60.1%
COc1ccc2occ(/C=C/c3cc(OC)c(OC)c(OC)c3)c(=O)c2c1 | HSC-2 | cell growth or viability, MTT | – | 21 h | CC50 | 5.1 µM
COc1ccc(NC(=O)c2c(Nc3ccccc3)sc(C(=O)NN=Cc3ccc(C)cc3)c2NC(C)=O)cc1 | HCT-116 | cell growth or viability, SRB | – | 0.1 µM, 48 h | viability | 80.5%
Fc1ccc(Nc2c(-c3ccc(F)cn3)nc3ccccn23)cc1 | Leishmania infantum | parasite growth | – | 5 days, intracellular, amastigote | pEC50 | 4.90
O=C1NC(=S)N/C1=C\c1ccc(-c2ccc(N(c3ccccc3)c3ccccc3)cc2)c2ccccc12 | Streptococcus mutans | microbial killing, broth dilution | ATCC25175 | – | MBC | > 1000 µg/mL
NC(=O)N1c2ccccc2C=Cc2ccccc21 | – | MES seizures | rat | intraperitoneal | ED50 | 6.5 mg/kg
O=C(O)CN1C(=O)/C(=C/c2ccc(-c3ccc(N(c4ccccc4)c4ccccc4)cc3)cc2)NC1=S | Streptococcus mutans | microbial growth, broth dilution | ATCC25175 | – | MIC | 62.5 µg/mL (≈ 124 µM)
CC(=O)N(c1ccc(F)cc1)c1c(-c2ccccn2)nc2ccccn12 | Leishmania infantum | parasite growth | – | intracellular, amastigote | pIC50 | < 4.19
COc1ccc(/C=C/c2coc3ccc(OC)cc3c2=O)cc1 | HSC-2 | cell growth or viability, MTT | – | 7 h | CC50 | 20 µM
N#Cc1ccc(-c2c(-c3ccccn3)nc3n2CCC3)cc1 | Leishmania infantum | parasite growth | – | 5 days, intracellular, amastigote | pEC50 | 4.50
Cc1c(C)c2c(c(C)c1O)CCC(C)(C(=O)O)O2 (stereo not shown) | – | lipid peroxidation, inhibitor | – | – | IC50 | 107 µg/mL
